Assay outcomes from PubChem BioAssay.
M4 ag – agonists of human muscarinic M4 receptor (CHRM4) | 360,000 tested, 0.14% active | activation, % at 3 µM | CHO-K1 hM4/Gqi5, Fluo-8 calcium fluorescence; vehicle 0%, full acetylcholine response 100% | AID 624127 | P08173;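 active means activation above the run mean over all test wells plus 3 SD, cut at about 32% in these data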;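 further: peak over basal fluorescence ratio per well then scaled between controls; 0% = DMSO wells and 100% = acetylcholine at EC100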
M5 PAM – potentiates acetylcholine response at human M5 receptor; activation, % at 3 µM; 360,000 tested, 0.3% active; P08912; CHO-K1 hM5, Fluo-8 calcium, ACh EC20 PAM; 0% = ACh EC20, 100% = ACh EC100;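 active means activation above the run cutoff, the mean activation of all test compounds plus 3 SD, cut at about 18% in these data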
Target sequence (P08912 whole entry, looked up): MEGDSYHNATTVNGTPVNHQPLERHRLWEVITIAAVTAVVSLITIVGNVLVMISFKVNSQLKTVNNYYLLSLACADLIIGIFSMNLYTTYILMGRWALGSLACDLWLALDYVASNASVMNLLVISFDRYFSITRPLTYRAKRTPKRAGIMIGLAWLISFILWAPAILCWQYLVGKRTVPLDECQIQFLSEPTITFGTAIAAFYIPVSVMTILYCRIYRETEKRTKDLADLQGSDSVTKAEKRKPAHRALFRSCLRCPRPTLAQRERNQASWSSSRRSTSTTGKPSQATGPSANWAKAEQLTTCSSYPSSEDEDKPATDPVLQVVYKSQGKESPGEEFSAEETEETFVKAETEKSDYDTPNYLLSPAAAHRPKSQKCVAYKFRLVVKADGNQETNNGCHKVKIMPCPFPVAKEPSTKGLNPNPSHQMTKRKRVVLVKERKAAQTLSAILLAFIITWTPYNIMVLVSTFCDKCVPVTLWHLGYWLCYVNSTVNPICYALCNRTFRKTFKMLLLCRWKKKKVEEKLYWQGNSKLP
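Measured by: Fluo-8 calcium fluorescence; material: human M5 receptor in CHO-K1 cells; schedule: Post-acetylcholine fluorescence recording 140 s; benchmarks: low control EC20 acetylcholine (0%), high control EC100 acetylcholine (100%); read-out: Max/basal fluorescence ratio as % of EC20–EC100 ACh window; compound: single dose, 3 µM nominal final test concentration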
CHRM4 PAM – CHRM4 positive allosteric modulation | P08173 | CHO-K1 hM4/Gqi5, Fluo-8 calcium fluorescence, ACh EC20; 0% = ACh EC20, 100% = maximal ACh | 360,000 tested, 0.4% active | activation, % at 3 µM;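 active means activation above its plate's cutoff, the mean activation of sample wells plus 3 SD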
CHRM5 antagonist – blocks acetylcholine activation of human M5 receptor; CHO-hM5 cells, Fluo-8 calcium fluorescence, ACh EC80; inhibition, % at 3 µM; 360,000 tested, 0.59% active;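 active means inhibition above a per-plate cutoff, the mean of that plate's test compounds plus 3 SD, cut at about 27% in these data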;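 further: 0% = acetylcholine EC80 with DMSO and 100% = DMSO without agonist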
CHRM5 agonist – agonists of human muscarinic M5 receptor (CHRM5); P08912; CHO-K1 hM5 cells, Fluo-8 calcium fluorescence; 0% DMSO wells, 100% maximal acetylcholine response; activation, % at 3 µM; 360,000 tested, 0.19% active; AID 624037;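 active means activation above the run's mean over test compounds plus 3 SD, cut at about 23% in these data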;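 further: signal is peak over basal fluorescence ratio across the kinetic read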
M4 antag – CHRM4 antagonism in calcium assay; inhibition, % at 3 µM; 360,000 tested, 0.73% active; CHO-hM4 cells, ACh EC80, Fluo-8 calcium fluorescence; P08173;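 active means inhibition above its plate's cutoff, the mean inhibition of sample wells plus 3 SD, cut at about 27% in these data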;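 further: 0% = acetylcholine EC80 with DMSO and 100% = DMSO without agonist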
* = called active by the depositor. This is a sample that favours compounds with a hit; in the whole collection about 1.9% have one here.

SMILES | M4 ag | M5 PAM | CHRM4 PAM | CHRM5 antagonist | CHRM5 agonist | M4 antag
O=C(Nc1cccc(C(F)(F)F)c1)C(=O)N1CCCCC1 | 0.2 | 19.7* | 7.9 | -7.1 | 1.0 | 5.2
Nc1nc(-c2ccc3c(c2)OCCO3)cs1 | 1.3 | 2.9 | 2.3 | -2.2 | 0.3 | -0.7
COc1ccc(N=C2C(=O)N3c4c(cccc42)C(C)=CC3(C)C)cc1 | 0.9 | -5.7 | 12.0 | -1.1 | 28.9* | 3.3
CC(C)CC(C(=O)NC(C)(C)C)N(CC1CCCO1)C(=O)c1snc(C(N)=O)c1N (centres undefined) | 0.1 | 3.2 | 3.5 | -3.4 | 0.0 | 1.3
Cc1nc(N)c(C#N)c(-c2ccccc2Cl)c1C | 1.8 | -0.2 | 28.8* | -4.2 | 10.5 | -0.8
Cc1cc(NC(=O)CSc2nc(-c3ccccc3)c(C#N)c(=O)[nH]2)no1 | -1.8 | 9.1 | 21.0* | -7.5 | -2.1 | -4.4
COc1ccc(C)cc1Nc1n[n+](-c2ccccc2)c(-c2c(OC)ccc3ccccc23)s1 | 21.1 | -30.7 | -6.2 | 27.2* | -1.6 | 16.5
O=C(Nc1cccc(Cl)c1)Nc1nnc(CC2=CCCCC2)s1 | 0.6 | -2.6 | -0.7 | -9.9 | -1.5 | -8.1
O=C(Cc1nnc(NC(=O)c2cccc([N+](=O)[O-])c2)s1)NCc1ccccc1 | 0.8 | -3.9 | 3.6 | 15.5 | -4.0 | 2.0
O=C(Cc1ccc(Br)cc1)Nc1ccc(S(=O)(=O)Nc2ncccn2)cc1 | 0.5 | -1.8 | -0.6 | 3.6 | -4.9 | -0.2
CCC1Nc2ncnc(N3CCN(c4ccccc4)CC3)c2N(Cc2ccc(Br)cc2)C1=O (centres undefined) | 1.4 | -1.3 | 8.6 | 9.2 | -0.3 | -7.1
Cc1ccc(NC(=O)C2CCCN(S(=O)(=O)c3cccc4nonc34)C2)cc1 (centres undefined) | 0.7 | -4.7 | -5.5 | 29.4* | -1.8 | 1.7
CC1CC(C)CN(c2ncc3c(n2)CC(c2ccc(Cl)cc2)CC3=O)C1 (centres undefined) | 1.0 | 38.6* | 6.9 | -6.0 | 5.9 | 6.4
COc1ccc(C(CCNCc2ccc(N(C)C)cc2)C(C)C)cc1 (centres undefined) | 27.3 | -29.0 | -51.9 | 19.2 | 2.6 | 41.9*
COc1ccc(C(=O)c2sc(Nc3cccc(OC)c3)c(C(=O)Nc3cccc(C)c3C)c2N)cc1 | 18.8 | 7.3 | -11.7 | 2.9 | 10.2 | 21.3
COc1ccccc1OCCNC(=O)CNC(=O)c1ccc(C(C)(C)C)cc1 | 1.0 | 5.6 | 15.9 | 10.2 | -3.9 | -15.6
CCC(C)c1ccccc1OCCn1ccnc1 (centres undefined) | 1.4 | -18.4 | -3.2 | 29.7* | -6.5 | 0.6
CCOC(=O)C1CCCN(C(=O)Cc2c(C(=O)O)[nH]c3ccccc23)C1 (centres undefined) | 0.5 | -5.7 | -7.3 | -9.4 | 38.0* | 9.5
CC1CC(C)(C)OC(C[N+]2(C)CCCCC2)O1 (centres undefined) | -0.1 | -32.6 | -46.1 | 31.4* | -19.9 | 36.5*
O=C(NNC(=O)c1ccc(F)cc1F)c1ccc2c(c1)OCO2 | 1.1 | 3.1 | -7.7 | -12.1 | -2.0 | 7.8
CC(=O)c1cccc(NC(=O)C(C)OC(=O)c2ccc(-n3cnnn3)cc2)c1 (centres undefined) | 2.4 | -11.2 | -3.8 | 15.2 | 1.2 | 5.9
COc1ccc(S(=O)(=O)N2CCSCC2)cc1C(N)=O | 2.1 | 7.0 | 14.1* | -6.1 | -1.6 | -5.8
C=C1c2cc(C)ccc2NC(=O)N1c1ccc(C)cc1 | 0.4 | 5.2 | 28.9* | -5.6 | -1.2 | -1.2
O=C(NC(C(=O)N/N=C/c1cc([N+](=O)[O-])ccc1O)c1n[nH]c(=O)c2ccccc12)c1ccccc1 (centres undefined) | -0.1 | 0.5 | -6.3 | 12.1 | -1.0 | 9.7
O=C(Nc1ccc(N2CCN(c3ccc(C(F)(F)F)cn3)CC2)nc1)c1cccs1 | 0.1 | -2.8 | 5.1 | 9.0 | 0.3 | -4.3
SMILES | M4 ag | M5 PAM | CHRM4 PAM | CHRM5 antagonist | CHRM5 agonist | M4 antag
O=C1c2cccc3c(O)ccc(c23)C(=O)N1c1ccc(Cl)cc1 | 74.7* | -19.7 | -23.4 | 11.8 | 32.7* | 20.4
N#CC(C#N)=C(Nc1ccc(F)cc1)SCc1cccc(Br)c1 | 10.4 | -19.4 | -15.1 | 31.9* | 6.2 | 19.0
CC(C)C(O)(C#CCN1CCCC1)c1ccccc1 (centres undefined) | 0.7 | -15.2 | -12.4 | 58.1* | -11.1 | 45.6*
O=C1CCC/C(=N/NC(=O)c2sc3ccccc3c2Cl)C1 | 22.5 | -11.3 | -17.3 | 17.2 | 24.1* | 20.8
Cc1nn2c(nc1=O)SCC(c1ccccc1)=N2 | 0.8 | 28.4* | 2.8 | -19.2 | -1.4 | -16.6
Clc1ccccc1OCc1nnc(-c2ccccc2Br)o1 | 0.2 | -2.1 | -0.5 | 1.1 | -3.4 | 8.7
CCOc1cc(/C=C2\COc3ccccc3C2=O)cc(Br)c1OCC(=O)N(C)C | 19.6 | -3.9 | -10.7 | 14.0 | 3.2 | 28.6*
CC(C)(C)CC(C)(C)NC(=O)c1ccccc1 | 0.6 | 0.9 | 2.4 | 4.8 | 3.2 | -6.2
CC(=O)O[C@]1(C(C)=O)CCC2C3C=C(C)C4=CC(=O)CC[C@]4(C)C3CC[C@@]21C (some centres undefined) | 1.1 | 2.8 | 1.2 | -3.5 | -2.8 | -22.0
COc1ccc(C)cc1S(=O)(=O)N1CCC(C(=O)NC2CCCC2)CC1 | 4.4 | -0.8 | 20.3* | 4.3 | 2.9 | -5.5
O=C(/C=C/c1ccc2c(c1)OCO2)Nc1ccc(Cl)cn1 | 0.5 | -0.7 | -0.3 | 4.7 | -1.8 | 2.6
CC(=O)C(/C=N/c1ncc(C(F)(F)F)cc1Cl)=C(\C)O | -0.2 | -0.8 | -3.3 | -0.7 | -2.5 | -3.0
Cc1ccc(-c2csc(NC(=O)c3ccco3)n2)cc1C | 1.3 | 5.8 | 1.3 | 8.2 | 25.8* | 5.5
COc1ccc(C)cc1N(CC(=O)NCCSCc1ccco1)S(=O)(=O)c1ccc(C)cc1 | 9.4 | -2.8 | -8.2 | 14.8 | -3.4 | -2.1
C[C@@H]1CCCCO[C@H](CN(C)S(=O)(=O)c2ccccc2)[C@@H](C)CN([C@H](C)CO)C(=O)c2cc(NC(=O)Cc3ccccc3)ccc2O1 | 0.4 | 4.0 | 0.8 | 3.6 | -0.2 | 4.0
CC1CCc2c(sc3ncnc(SCC(=O)c4ccccc4)c23)C1 (centres undefined) | 0.0 | 7.2 | 14.2 | 0.0 | -3.6 | -2.2
COc1ccc(/C=N/NC(=O)CCn2cnc(-c3ccccc3)c2-c2ccccc2)cc1 | 0.1 | -2.1 | 6.7 | -3.1 | 1.1 | 85.2*
O=C(CCl)Nc1ccccc1C(=O)c1ccccc1 | 0.2 | 8.1 | 19.8* | 3.5 | -11.6 | -6.0
CN(CCOc1ccc(Cl)cc1)C(=O)c1cc(-c2ccco2)nc2ccccc12 | 21.6 | -26.4 | -10.4 | 27.8* | 1.6 | 19.0
COC(=O)[C@H](CCSC)NC(=O)NCCC1=CCCCC1 | 1.2 | -20.7 | -0.3 | 35.0* | -0.5 | 9.3
Cc1nn(CC(=O)N2CCN(S(=O)(=O)c3ccccc3)CC2)c(C)c1[N+](=O)[O-] | -0.3 | -6.5 | -0.6 | 16.4 | -2.8 | 9.6
